# pIC50: −log10 of the molar value. Activity calls are given as the source filed them. No cut-off for these calls is given here.
# Legend:
# RT16 = assay: Selectivity ratio of IC50 for human RFC expressed in Chinese hamster PC43-10 cells assessed as cell growth inhibition to IC50 for human FRalpha expressed in Chinese hamster RT16 cells assessed as cell growth inhibition; assay type: cell-based
# [1] = target: Folate receptor beta (Homo sapiens) (UniProt P14207); assay: Displacement of [3H]-folic acid from human FRbeta expressed in Chinese hamster D4 cells after 15 mins relative to folic acid; assay type: cell-based
# Method in brief: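 Competitive binding to surface folate receptor on RT16 (FRα) or D4 (FRβ) CHO cells. Cells were acid-washed (pH 3.5) to strip bound folate, then incubated in HEPES-buffered saline pH 7.4 with 50 nM [3H]folic acid plus unlabeled ligand (0–1000 nM) for 15 min at 0 °C. Bound label was normalised to protein. Affinity is the inverse molar ratio for 50% displacement, with folic acid set to 1. Mean of 4–10 experiments ±SE.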
# Mus musculus = assay: Toxicity in folate-deficient diet fed NCR SCID mouse xenografted with human SKOV3 cells expressing RFC/PCFT/FRalpha assessed as body weight loss at 16 mg/kg, iv administered every 4 days on day 3, 7, 11 relative to control; assay type: organism-based, SK-OV-3; conditions: in vivo, 96 h
# Method in brief: (§1)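 Ten-week-old female NCR SCID mice, fed a folate-deficient or standard folate-replete diet, were implanted subcutaneously and bilaterally with SKOV3 tumour fragments. Randomised at 5 mice/group. Dosed intravenously, 0.2 mL per injection, in 5% ethanol/1% Tween-80/0.5% NaHCO3 in water at pH 6.5, on days 3, 7 and 11. Tumours measured twice weekly and mice weighed daily. T/C taken on day 21; growth delay and log cell kill also reported.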
# [2] = target: T1, Proton-coupled folate transporter (Homo sapiens) (UniProt Q96NT5); assay: Binding affinity to human PCFT expressed in Chinese hamster R2/PCFT4 cells assessed as intracellular drug transport rate at 37 degC at pH 6.8 measured over 2 mins by Lineweaver-Burk plot analysis; assay type: cell-based
# T1 sequence (whole entry): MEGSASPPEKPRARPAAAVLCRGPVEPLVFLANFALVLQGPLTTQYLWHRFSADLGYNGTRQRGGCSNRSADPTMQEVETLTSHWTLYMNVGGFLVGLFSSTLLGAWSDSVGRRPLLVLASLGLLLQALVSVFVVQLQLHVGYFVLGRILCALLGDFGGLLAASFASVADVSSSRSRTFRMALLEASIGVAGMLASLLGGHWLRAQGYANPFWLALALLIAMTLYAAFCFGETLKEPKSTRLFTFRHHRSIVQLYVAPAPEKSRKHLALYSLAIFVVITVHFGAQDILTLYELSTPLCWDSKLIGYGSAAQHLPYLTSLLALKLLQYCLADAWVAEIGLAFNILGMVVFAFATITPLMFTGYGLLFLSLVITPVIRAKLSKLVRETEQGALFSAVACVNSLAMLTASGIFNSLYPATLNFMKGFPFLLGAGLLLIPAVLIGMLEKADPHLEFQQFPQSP
# Method in brief: (§2)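 R2/PCFT4 CHO cells were grown as monolayers, transferred to spinner flasks, and used as suspensions (5–10 × 10⁷ cells). Uptake was quenched with ice-cold DPBS and cells were NaOH-solubilized. Results are pmol/mg protein; Kt and Vmax come from Lineweaver–Burke plots.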
# IGROV-1 = assay: Antiproliferative activity against human IGROV1 cells after 96 hrs by CellTiter-Blue assay in presence of 200 nM folic acid; assay type: functional, cell-based; conditions: IGROV-1, 96 h
# [3] = target: T1, Proton-coupled folate transporter (Homo sapiens); assay: Binding affinity to human PCFT expressed in Chinese hamster R2/PCFT4 cells assessed as intracellular drug level at 0.5 uM at 37 degC at pH 5.5 measured over 5 mins; assay type: cell-based
# KB = assay: Antiproliferative activity against human KB cells expressing FRalpha/PCFT/RFC assessed as cell growth inhibition after 96 hrs by CellTiter-Blue assay; assay type: functional, cell-based
# SK-OV-3 [4] = assay: Antiproliferative activity against human SKOV3 cells after 96 hrs by CellTiter-Blue assay; assay type: functional, cell-based; conditions: SK-OV-3, 96 h
# Method in brief: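 IGROV1 and SKOV3 cells plated at ~2500–5000 cells/well in folate-free RPMI 1640 with 10% dialyzed FBS, antibiotics and 2 nM LCV, over a range of drug concentrations, ±200 nM folic acid in parallel. Incubated up to 96 h. Viability read by Cell Titer Blue fluorescence (ex 560/em 590 nm).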
# D4 = assay: Selectivity ratio of IC50 for human RFC expressed in Chinese hamster PC43-10 cells assessed as cell growth inhibition to IC50 for human FRbeta expressed in Chinese hamster D4 cells assessed as cell growth inhibition; assay type: cell-based
# R2 [5] = assay: Cytotoxicity against Chinese hamster R2 cells transfected with empty PCDNA3 assessed as cell growth inhibition after 96 hrs by CellTiter-Blue assay; assay type: cell-based, Cricetulus griseus
# [6] = target: Folate receptor beta (Homo sapiens) (UniProt P14207); assay: Binding affinity to human FRbeta expressed in Chinese hamster D4 cells assessed as intracellular drug level at 50 nM at 37 degC after 1 hr; assay type: cell-based
# Method in brief: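 D4 CHO cells (human FRβ) were acid-washed at pH 3.5, then given 50 nM [3H]drug in HBSS pH 7.4 at 37 °C for 60 min. A second acid wash removed surface-bound label to give the intracellular fraction. Cells were solubilised in NaOH, and values expressed as pmol/mg protein. Mean ±SEM of three experiments.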
# SK-OV-3 [7] = assay: Antitumor activity against human SKOV3 cells expressing RFC/PCFT/FRalpha xenografted in folate-replete diet fed NCR SCID mouse assessed as tumor growth inhibition at 16 mg/kg, iv administered every 4 days on day 3, 7, 11 measured on day 21 relative to control; assay type: functional; method in brief: as §1
# SK-OV-3 [8] = assay: Antitumor activity against human SKOV3 cells expressing RFC/PCFT/FRalpha xenografted in folate-deficient diet fed NCR SCID mouse assessed as log10 of gross cell killing at 16 mg/kg, iv administered every 4 days on day 3, 7, 11 measured twice per week; assay type: functional; method in brief: as §1
# [9] = target: T1, Proton-coupled folate transporter (Homo sapiens); assay: Binding affinity to human PCFT expressed in Chinese hamster R2/PCFT4 cells assessed as intracellular drug transport rate at 37 degC at pH 5.5 measured over 2 mins by Lineweaver-Burk plot analysis; assay type: cell-based; method in brief: as §2
# R2 [10] = assay: Cellular uptake in PCFT-null Chinese hamster R2 cells at 0.5 uM at 37 degC at pH 5.5 measured over 2 mins; assay type: ADME, cell-based, Cricetulus griseus; conditions: r2, pH 5.5, 2 min
# Method in brief: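 R2/PCFT4 or PCFT-null R2 CHO cells were grown in suspension from spinner flasks. Uptake of 0.5 μM [3H]drug measured over 2 min at 37 °C in MES-buffered saline pH 5.5, with or without 10 μM unlabeled competitor. Uptake was quenched with ice-cold DPBS and cells solubilised in NaOH. Results are pmol/mg protein, mean ±SEM of three experiments.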
# Folate receptor beta (Homo sapiens), sequence (P14207 17-230 limits assumed): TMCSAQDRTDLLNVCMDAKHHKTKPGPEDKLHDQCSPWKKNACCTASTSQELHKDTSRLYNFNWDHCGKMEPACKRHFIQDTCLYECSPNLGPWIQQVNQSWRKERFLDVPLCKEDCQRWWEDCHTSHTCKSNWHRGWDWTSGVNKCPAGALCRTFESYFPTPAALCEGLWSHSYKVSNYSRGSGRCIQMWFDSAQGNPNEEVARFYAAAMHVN
smiles,measurement,setting,value
Nc1nc2[nH]c(CCCc3cc(C(=O)N[C@@H](CCC(=O)O)C(=O)O)cs3)cc2c(=O)[nH]1,Ratio IC50,RT16,610
same,Activity,[1],35%
same,Activity,Mus musculus,12.1%
same,K,[2],0.17 µM
same,pIC50,IGROV-1,6.56
same,Activity,[3],Active
same,pIC50,KB,10.05
same,pIC50,SK-OV-3 [4],7.81
same,Ratio IC50,D4,1890
same,pIC50,R2 [5],< 6.00
same,Activity,[6],3.35 pmol/mg
same,T/C,SK-OV-3 [7],69%
same,LCK,SK-OV-3 [8],1.9
same,K,[9],0.22 µM
same,Drug uptake,R2 [10],Not Active

# — ChEMBL document CHEMBL3627626, “6-Substituted Pyrrolo[2,3-d]pyrimidine Thienoyl Regioisomers as Targeted Antifolates for Folate Receptor α and the Proton-Coupled Folate Transporter in Human Tumors” (J Med Chem, 2015)
